{"data": "Measurements pooled from the literature", "target": "Protein-tyrosine kinase 2-beta (PTK2B, Homo sapiens, UniProt Q14289)", "note": "Each line is one published result; the experiments were not run side by side."}
{"SMILES": "CN(C)C(=O)Cn1cc(-c2nc([C@@](C)(c3ccc(-c4cnc(N)nc4)cc3)C3CC3)no2)cn1", "assay": "cell-free assay, competition with immobilised ligand", "conditions": "1 µM", "remaining binding [%]": 87}
{"SMILES": "c1cnn2ncc(-c3ccnc(N4CCC45COC5)n3)c2c1", "assay": "binding", "conditions": "1 µM", "remaining binding [%]": 80}
{"SMILES": "C=CC(=O)N1CCC(C(=O)NCC(=O)N2CCN(c3nc(-c4cnc(N)nc4C(F)F)nc(N4CCOCC4)n3)CC2)CC1", "assay": "binding, competition with immobilised ligand", "conditions": "1 µM", "remaining binding [%]": 100}
{"SMILES": "CN(C)c1nccc(-c2cnn3ncccc23)n1", "assay": "binding", "conditions": "1 µM", "remaining binding [%]": 87}
{"SMILES": "O=C(NCCCN1CCOCC1)c1ccc(Nc2nccc(-c3cc4ccccc4s3)n2)cc1", "assay": "binding, competition with immobilised ligand", "conditions": "1 µM", "remaining binding [%]": 64}
{"SMILES": "O=C(O)[C@H]1[C@H](Cn2nnc3ccccc3c2=O)CC[C@@H]1C(=O)c1ccc(OCCC2CCOCC2)cc1", "assay": "cell-free assay, competition with immobilised ligand", "conditions": "1 µM", "remaining binding [%]": 75}
{"SMILES": "CN(C)c1ncc(F)c(-c2cnn3ncccc23)n1", "assay": "binding", "conditions": "1 µM", "remaining binding [%]": 100}
{"SMILES": "O=C(Nc1c[nH]nc1C(=O)NC1CCNCC1)c1cc(F)cc(F)c1", "assay": "binding, competition with immobilised ligand", "conditions": "1 µM", "remaining binding [%]": 91}
{"SMILES": "COc1ncc2cc3ccccc3nc2c1C#N", "assay": "cell-free assay, competition with immobilised ligand", "conditions": "5 µM", "remaining binding [%]": 100}
{"SMILES": "Nc1cnc(N2CCc3cc(S(=O)(=O)Nc4c(F)cc(Cl)cc4F)cc(N4CCCC4=O)c32)nc1", "assay": "cell-free assay, competition with immobilised ligand", "conditions": "1 µM", "remaining binding [%]": 100}
{"SMILES": "COc1ccnn2ncc(-c3ccnc(N(C)C)n3)c12", "assay": "binding", "conditions": "1 µM", "remaining binding [%]": 100}
{"SMILES": "C[C@@H](c1ccc(-n2cnc3c(N)ncnc32)cc1)N1CCc2nn(C)c(Cc3ccccc3)c2C1=O", "assay": "binding, competition with immobilised ligand", "conditions": "0.1 µM", "remaining binding [%]": 95}
{"SMILES": "O=C(NCCCN1CCOCC1)c1ccc(Nc2ncc(Cl)c(-c3ccc(Cl)s3)n2)cc1", "assay": "binding, competition with immobilised ligand", "conditions": "1 µM", "remaining binding [%]": 41}
{"SMILES": "CC1CCCN1c1nccc(-c2cnn3ncccc23)n1 (stereo not drawn)", "assay": "binding", "conditions": "1 µM", "remaining binding [%]": 100}
{"SMILES": "NS(=O)(=O)c1cc(NC(=O)C2(c3ccccc3Cl)CC2)ccc1Oc1cccc(Cl)c1", "assay": "cell-free assay, competition with immobilised ligand", "conditions": "1 µM", "remaining binding [%]": 91}
{"SMILES": "N[C@@H]1CCN(c2nccc(-c3cnn4ncccc34)n2)C1", "assay": "binding", "conditions": "1 µM", "remaining binding [%]": 100}
{"SMILES": "O=C(c1ccc(Nc2ncc(Cl)c(-c3ccc(Cl)s3)n2)cc1)N1CCC(N2CCCC2)CC1", "assay": "binding, competition with immobilised ligand", "conditions": "1 µM", "remaining binding [%]": 49}
{"SMILES": "C[C@H](c1cccc(C#N)c1)n1cc(Cl)cc(C(N)=O)c1=N", "assay": "cell-free assay, competition with immobilised ligand", "conditions": "1 µM", "remaining binding [%]": 100}
{"SMILES": "CNC(=O)[C@@H]1CC[C@@H](n2c(-c3ccc4cnccc4c3)nc3ccc(C(=O)NCc4cccc(C(N)=O)c4)cc32)C1", "assay": "binding, competition with immobilised ligand", "conditions": "1 µM", "remaining binding [%]": 99}
{"SMILES": "O=C(NC[C@@H]1[C@H]2CN(C(=O)OCc3cc(C(F)(F)F)cc(C(F)(F)F)c3)C[C@@H]12)c1ccc2[nH]nnc2c1", "assay": "cell-free assay, competition with immobilised ligand", "conditions": "1 µM", "remaining binding [%]": 85}
{"SMILES": "CCN1CCN(Cc2ccc(C(=O)Nc3ccc(C)c(Oc4ccc5c(c4)CC(=O)N5)c3)cc2C(F)(F)F)CC1", "assay": "binding, competition with immobilised ligand", "conditions": "1 µM", "remaining binding [%]": 49}
